Laboratory results reported in ChEMBL document CHEMBL1124606, “Benzo- and pyrido-1,4-oxazepin-5-ones and -thiones: synthesis and structure-activity relationships of a new series of H1 antihistamines” (1989).

Assays:
Felis catus [1] = assay: The compound dose required for 50% block of H1 histamine activity, when administarted intra venously in cats; assay type: functional
Method in brief: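 Cats given test compound iv (0.001-20 mg/kg), with blood pressure recorded continuously. Histamine 0.5 μg/kg iv was given to induce hypotension, before and 5, 10 and 20 min after each dose. The antihistaminic dose was the one inhibiting the histamine response by >50%. Values are mean ± SD over the number of experiments per compound.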

Cavia porcellus [2] = assay: Histamine induced lethality, at 30-min pretreatment time when 30 mg/kg compound was administered intra peritoneally in guinea pigs; assay type: functional
Felis catus [3] = assay: The compound dose required to elicit marked cortical slowing and spindling, when administarted intra venously in cats; assay type: functional
Method in brief: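 Cats given test compound iv (0.001-20 mg/kg), with spontaneous EEG inspected after each dose for cortical slowing, synchrony and spindle-type activity. The sedative dose was the one producing marked slowing and spindling (synchrony). Values are mean ± SD over the number of experiments per compound.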

Cavia porcellus [4] = assay: Histamine induced lethality, at 30-min pretreatment time when 0.3 mg/kg compound was administered intra peritoneally in guinea pigs; assay type: functional
[5] = target: Histamine H1 receptor (Cavia porcellus) (UniProt P31389); assay: Histamine induced lethality, at 30-min pretreatment time of 3 mg/kg i.p. in guinea pigs.; assay type: functional, organism-based; design: dose 3 mg/kg; details: at 3 mg/kg
Histamine H1 receptor (Cavia porcellus), sequence (P31389 whole entry): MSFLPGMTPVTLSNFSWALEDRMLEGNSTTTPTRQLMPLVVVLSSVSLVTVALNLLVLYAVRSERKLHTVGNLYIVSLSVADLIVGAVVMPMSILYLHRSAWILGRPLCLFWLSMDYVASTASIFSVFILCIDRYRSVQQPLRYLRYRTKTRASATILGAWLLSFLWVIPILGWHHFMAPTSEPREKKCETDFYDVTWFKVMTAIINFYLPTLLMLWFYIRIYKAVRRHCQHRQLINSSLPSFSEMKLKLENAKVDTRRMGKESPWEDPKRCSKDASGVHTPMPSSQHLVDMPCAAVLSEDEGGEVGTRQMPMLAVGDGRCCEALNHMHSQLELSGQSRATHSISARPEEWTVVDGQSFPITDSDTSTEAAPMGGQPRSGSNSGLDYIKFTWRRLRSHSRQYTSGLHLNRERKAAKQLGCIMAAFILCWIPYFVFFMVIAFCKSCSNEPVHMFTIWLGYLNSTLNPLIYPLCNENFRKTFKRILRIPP

Cavia porcellus [6] = assay: Histamine induced lethality, at 30-min pretreatment time when 1 mg/kg compound was administered intra peritoneally in guinea pigs; assay type: functional
[7] = target: Histamine H1 receptor (Cavia porcellus) (UniProt P31389); assay: Histamine induced lethality, at 60-min pretreatment time of 0.1 mg/kg p.o. in guinea pigs.; assay type: functional, organism-based; design: dose 0.1 mg/kg; details: at 0.1 mg/kg
Cavia porcellus [8] = species: Cavia porcellus; assay: Effective dose that protects guinea pigs against histamine induced lethality, at 1 hour pretreatment time; assay type: functional
Method in brief: (§1)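 Survival at 24 h after challenge was scored as protection. Groups of 5–10 animals per treatment; ED50 was calculated by the Litchfield–Wilcoxon method or by computer probit analysis.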

Cavia porcellus [9] = species: Cavia porcellus; assay: Effective dose that protects guinea pigs against histamine induced lethality at 6 hours pretreatment time; assay type: functional; method in brief: as §1
Cavia porcellus [10] = assay: Histamine induced lethality, at 30-min pretreatment time when 3 mg/kg compound was administered intra peritoneally in guinea pigs; assay type: functional
Cavia porcellus [11] = assay: Histamine induced lethality, at 30-min pretreatment time when 1 mg/kg compound was administered perorally in guinea pigs; assay type: functional; details: route oral
Cavia porcellus [12] = assay: Histamine induced lethality, at 60-min pretreatment time when 30 mg/kg compound was administered perorally in guinea pigs; assay type: functional; details: route oral
Cavia porcellus [13] = assay: Histamine induced lethality, at 60-min pretreatment time when 1 mg/kg compound was administered perorally in guinea pigs; assay type: functional; details: route oral
Cavia porcellus [14] = assay: Histamine induced lethality, at 60-min pretreatment time when 3 mg/kg compound was administered perorally in guinea pigs; assay type: functional; details: route oral
Cavia porcellus [15] = assay: Histamine induced lethality, at 60-min pretreatment time when 0.1 mg/kg compound was administered perorally in guinea pigs; assay type: functional; details: route oral
Cavia porcellus [16] = assay: Histamine induced lethality, at 60-min pretreatment time when 0.3 mg/kg compound was administered perorally in guinea pigs; assay type: functional; details: route oral
Cavia porcellus [17] = assay: Histamine induced lethality, at 30-min pretreatment time when 30 mg/kg compound was administered intra peritoneallyn guinea pigs; assay type: functional

| SMILES | Dose (Felis catus [1]) | survival at 30 mg/kg (Cavia porcellus [2]) | Dose (Felis catus [3]) | Survival [5] | Survival [7] | ED50 (Cavia porcellus [8]) | ED50 (Cavia porcellus [9]) | further results |
| --- | --- | --- | --- | --- | --- | --- | --- | --- |
| CN(C)CCC1CN(C)C(=S)c2cc3ccccc3cc2O1 (stereo not drawn) | 0.5 mg/kg | 100% | >20 mg/kg | 67% |  |  |  | survival at 0.3 mg/kg (Cavia porcellus [4]): 100% |
| CN(C)CCC1CN(C)C(=O)c2cnccc2O1 (stereo not drawn) |  | 100% |  | 67% |  |  |  | survival at 1 mg/kg (Cavia porcellus [6]): 33% |
| CN1CC(CCN2CCC2)Oc2ncc(Cl)cc2C1=S (stereo not drawn) | 0.005 mg/kg |  | >20 mg/kg |  | 100% | 0.02 mg/kg | 0.02 mg/kg |  |
| CN(C)CCC1CN(C)C(=S)c2cccnc2S1 (stereo not drawn) |  | 100% |  |  |  |  |  | survival at 3 mg/kg (Cavia porcellus [10]): 0% |
| CN(C)CCC1CN(C)C(=S)c2cnccc2O1 (stereo not drawn) |  | 100% |  | 100% |  |  |  | survival at 1 mg/kg (Cavia porcellus [6]): 0% |
| CN(C)CCC1CN(C)C(=S)c2ccccc2O1 (stereo not drawn) |  |  | >20 mg/kg |  |  |  |  | survival at 1 mg/kg (Cavia porcellus [11]): 50%; survival at 30 mg/kg (Cavia porcellus [12]): 100%; survival at 1 mg/kg (Cavia porcellus [13]): 0%; survival at 3 mg/kg (Cavia porcellus [14]): 0%; survival at 0.1 mg/kg (Cavia porcellus [15]): 100% |
| CN(C)CCC(c1ccc(Br)cc1)c1ccccn1 (stereo not drawn) [BROMPHENIRAMINE] | 1.3 mg/kg |  | 1.7 mg/kg |  | 40% | 0.08 mg/kg | 2.5 mg/kg | survival at 0.3 mg/kg (Cavia porcellus [16]): 100% |
| CN(C)CCC1CN(C)C(=O)c2cc3ccccc3nc2O1 (stereo not drawn) |  |  |  | 100% |  |  |  | survival at 1 mg/kg (Cavia porcellus [6]): 0% |
| CN(C)CCC1CN(C)C(=S)c2ccc3ccccc3c2O1 (stereo not drawn) |  | 100% |  |  |  |  |  | survival at 3 mg/kg (Cavia porcellus [10]): 33% |
| CN(C)CCC1CN(C)C(=O)c2cccnc2S1 (stereo not drawn) |  |  |  | 0% |  |  |  | survival at 30 mg/kg (Cavia porcellus [17]): 67% |
| CN1CC(CCN2CCC2)Oc2ncc(Cl)cc2C1=O (stereo not drawn) | 0.06 mg/kg |  | >20 mg/kg |  | 100% | 0.04 mg/kg | 0.8 mg/kg |  |
| CN(C)CCC1CN(C)C(=S)c2cc(Cl)cnc2O1 (stereo not drawn) | 0.5 mg/kg |  | >20 mg/kg |  | 100% | 0.04 mg/kg | 0.6 mg/kg |  |
| CN1CC(CCN2CCC2)Oc2ncccc2C1=O (stereo not drawn) | 0.6 mg/kg |  | >20 mg/kg |  | 67% | 0.13 mg/kg | 6 mg/kg | survival at 0.3 mg/kg (Cavia porcellus [16]): 100% |
| CN(C)CCC1CN(C)C(=S)c2cccnc2O1 (stereo not drawn) [ROCASTINE] | 0.5 mg/kg |  | >20 mg/kg |  | 50% | 0.12 mg/kg | 6 mg/kg | survival at 0.3 mg/kg (Cavia porcellus [16]): 100% |
